Rows were chosen to be rich in hits. Some 7.4% of all compounds tested hit in one or more screens of this group.
JNK3 blocker: JNK3 kinase activity inhibitors, primary screen, biochemical, human, purified enzyme; Mitogen-activated protein kinase 10 (Homo sapiens), P53779; HTS; inhibition, % at 8 µM; actives 0.61% (n = 60,000); in the data active = inhibition above about 17%
M1 agonist: M1 muscarinic receptor agonists, primary screen, CHO-M1 cells, Fluo-4 calcium, agonist mode; actives 3% (n = 64,000); Fluo-4 calcium fluorescence; stronger effect = higher value; B-score at 10 µM; Muscarinic acetylcholine receptor M1; AID 626, 2007;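 active = fluorescence rise, raw or as B-score row- and column-corrected plate score, outside the 99.7% band of its plate's samples, either direction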
S1P3 agonist: human S1P3 receptor agonists, primary screen, cell-based, primary and confirmation, NFAT-BLA reporter | AID 373, 2006 | Sphingosine 1-phosphate receptor 3 (Homo sapiens), Q99500 | activation, % at 4.5 µM | actives 0.1% (n = 60,000) | S1P3 NFAT-BLA reporter cells, agonism, FRET ratio; relative to 1 µM S1P, basal subtracted;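 active = activation above the screen-wide mean plus 3 SD, cut at about 4.5% in these data, passing the limit was not always enough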
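Benchmarks: high control 1 µM S1P / System: stable CHO line with human S1P3, Gα16, NFAT-BLA reporter / Dosing: single compound concentration, 4.5 µM final / Timing: 4 h compound at 37 °C, 2 h substrate at RT / Measured by: FRET β-lactamase substrate fluorescence, excitation 405 nm, 460/535 nm emission ratio, background-subtracted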
M1 antag: antagonists of rat M1 muscarinic receptor. Muscarinic acetylcholine receptor M1 (Rattus norvegicus), P08482. CHO-M1 cells, Fluo-4 calcium, ACh EC80 antagonist mode; stronger effect = lower value. B-score at 10 µM. actives 3.4% (n = 64,000). AID 628, 2007;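 active = calcium fluorescence response, raw or row-and-column corrected B-score, differing from the plate sample mean either way at a set confidence level, mostly lower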
Jurkat viability: cytotoxicity toward Jurkat T cells, primary screen, cytotoxicity control, cell-based, Jurkat E6.1, 60K MLSMR library; actives 1.2% (n = 56,000); inhibition, % at 4 µM; AID 463, 2006; Jurkat E6.1 viability, ATP luminescence, 48 h;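 active = inhibition above the mean inhibition of all tested compounds plus 3 SD, cut at about 28% in these data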
S1P1 ag pot: S1P1 agonists and agonism potentiators, primary screen, cell-based, primary and confirmation screens, CRE-bla reporter; S1P1 CRE-bla cells, forskolin, beta-lactamase FRET, potentiator mode; S1P1 agonist co-added at EC20, 2 nM; 100% = saturating reference agonist, 0% = basal; activation, % at 9.5 µM; actives 0.57% (n = 56,000); AID 449, 2006;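 active = activation above a cutoff set at the mean activation of all tested compounds plus 3 SD, cut at about 54% in these data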;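 also: forskolin at 4 µM as EC80 and the EC20 agonist is SEW2871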
M1 agonist conf: rat M1 muscarinic receptor agonists, confirmation, CHO-M1 cells, Fluo-4 calcium, duplicate retest. Fluo-4 calcium fluorescence, agonist mode; actives lie on both sides. actives 19% (n = 1,700). AID 1488, 2009. fluorescence change (max-min) at 10 µM. shares compounds with M1 agonist;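 active = fluorescence change differs from the solvent-only DMSO control mean at a set confidence level in both duplicate runs; inconclusive = differs from solvent-only control mean in just one of two runs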;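 also: an EC20 dose of acetylcholine follows compound addition during the same imaging run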
M4 ag counter: agonist activity at rat M4 receptor, confirmation, counter-screen for M1 allosteric modulator project, cell-based, agonist mode | shares compounds with M1 agonist | CHO M4/Gqi5 cells, Fluo-4 calcium fluorescence; actives lie on both sides | fluorescence change (max-min) at 10 µM | actives 9% (n = 1,700) | AID 1741, 2009;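 active = fluorescence change differing from the plate's solvent-only control wells at 99.7% confidence in both duplicates, whether higher or lower; inconclusive = differs from solvent controls in only one of two duplicates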
Target sequence (P08485 whole entry, looked up): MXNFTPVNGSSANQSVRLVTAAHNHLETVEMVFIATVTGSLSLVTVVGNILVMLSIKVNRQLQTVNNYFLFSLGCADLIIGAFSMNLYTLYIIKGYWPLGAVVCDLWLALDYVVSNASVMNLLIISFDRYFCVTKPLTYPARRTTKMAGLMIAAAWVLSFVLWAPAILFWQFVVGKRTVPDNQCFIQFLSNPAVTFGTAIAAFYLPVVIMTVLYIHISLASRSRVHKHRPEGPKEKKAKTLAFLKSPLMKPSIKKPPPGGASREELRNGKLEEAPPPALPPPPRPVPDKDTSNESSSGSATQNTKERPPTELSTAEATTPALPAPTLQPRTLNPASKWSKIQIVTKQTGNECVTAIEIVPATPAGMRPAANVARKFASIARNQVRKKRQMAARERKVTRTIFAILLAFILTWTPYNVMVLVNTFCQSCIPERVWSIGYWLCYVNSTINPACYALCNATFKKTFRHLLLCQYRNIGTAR
Large screens that a line does not name were inactive (follow-up assays come after a bar, where shown).

CCN(CC)CCNC(=O)c1cc2c(=O)n(C)c3ccccc3c2n1C	none
Cc1cc(S(=O)(=O)N2CCN(Cc3ccc4c(c3)OCO4)CC2)cc(C)c1N1CCCC1=O	M1 agonist 3.3 | M1 agonist conf inactive | M4 ag counter inactive
CCn1c(SCC(=O)c2ccc(OC)cc2)nnc1C(C)NC(=O)c1ccc(OC)cc1 (stereo not drawn)	none (no result: S1P1 ag pot)
Cc1cccn2c(=O)c3cc(C(=O)NCc4ccco4)c(=N)n(CCc4ccccc4)c3nc12	M1 agonist 5.3, M1 antag -6.2 | M1 agonist conf inactive | M4 ag counter inactive
CCCCCCOC(=O)C(C#N)c1nc2ccccc2nc1N1CCN(C)CC1 (stereo not drawn)	M1 agonist 5.07, M1 antag 1.95 | M1 agonist conf inactive | M4 ag counter inconclusive
CCOc1ccc2[nH]c(=O)c(C(c3nnnn3Cc3ccco3)N3CCCC(C)C3)cc2c1 (stereo not drawn)	none
CC(=Nc1cccc(O)c1)c1sc2ccccc2c1O	M1 agonist 5.4 (no result: Jurkat viability) | M1 agonist conf inactive | M4 ag counter inactive
COC(=O)c1sc2ccccc2c1N	none
Cc1cccn2c(=O)c3cc(C(=O)NCc4cccnc4)c(=N)n(C)c3nc12	none (no result: Jurkat viability)
O=C(O)[C@@H](c1ccccc1)N1Cc2ccccc2C1=O	M1 agonist 3 | M1 agonist conf inconclusive | M4 ag counter inactive
Cc1ccc2cc(C#N)c(N3CCCN(C(=O)C4CCCO4)CC3)nc2c1C (stereo not drawn)	M1 agonist 4.1 (no result: JNK3 blocker, S1P3 agonist, Jurkat viability, S1P1 ag pot) | M1 agonist conf inactive | M4 ag counter inactive
Oc1ccc(Cl)cc1CNCC1CCCO1 (stereo not drawn)	none
CCc1ccc(-c2nc(CSCC(=O)N3CCN(c4ccccn4)CC3)c(C)o2)cc1	M1 agonist 4.6 | M1 agonist conf inactive | M4 ag counter inconclusive
Cc1ccc2cc3cc(C(=O)NCCCN4CCCCCC4)oc3nc2c1	none
CCOC(=O)N1CCN(C(=O)c2ccc3c(c2)sc2nc(-c4ccc(OC)cc4)cn23)CC1	none (no result: M1 agonist, M1 antag)
C=CCN1C(=O)C(O)(CC(=O)c2ccc(N)cc2)c2ccccc21 (stereo not drawn)	none (no result: JNK3 blocker, S1P3 agonist, Jurkat viability, S1P1 ag pot)
Cc1cc(C)n2nc(C(=O)Nc3ccc4c(c3)OCO4)nc2n1	M1 agonist 4.5 | M1 agonist conf inconclusive | M4 ag counter inactive
CCN(CC)S(=O)(=O)c1ccc2oc(C(=O)NCC3COc4ccccc4O3)c(C)c2c1 (stereo not drawn)	none (no result: JNK3 blocker, S1P3 agonist, Jurkat viability, S1P1 ag pot)
CCOc1cc(-c2nc(-c3ccncc3)no2)cc(OCC)c1OCC	none
CC1=C(C(=O)NCCN2CCN(C)CC2)C2(CCC(C)CC2)OC1=O (stereo not drawn)	none
COc1ccc(C2C(C(=O)N3CCN(c4ccccc4F)CC3)c3ccccc3C(=O)N2C)cc1 (stereo not drawn)	M1 agonist 4.9 (no result: JNK3 blocker, S1P3 agonist, Jurkat viability, S1P1 ag pot) | M1 agonist conf inconclusive | M4 ag counter inconclusive
CS(=O)(=O)c1nc(-c2cccs2)cc(C(F)(F)F)n1	none (no result: JNK3 blocker, S1P3 agonist, Jurkat viability, S1P1 ag pot)
CCOC(=O)C1CCN(c2nc3ccccc3nc2C(C#N)C(=O)OC(C)C)CC1 (stereo not drawn)	M1 agonist 28 (no result: Jurkat viability) | M1 agonist conf inactive | M4 ag counter inactive
Cn1cccc1-c1nc2ccc(NC(=O)c3cccs3)cc2[nH]1	M1 agonist 8.5 | M1 agonist conf inconclusive | M4 ag counter inactive
CCc1nc(N2CCOCC2)c(C#N)c2c1COC(C)(C)C2	none
Nc1nnc(Cc2ccc(Cl)c(Cl)c2)s1	none (no result: Jurkat viability)
Cc1ccc(-c2nc(CSCC(=O)N3CCN(c4ccccn4)CC3)c(C)o2)cc1	M1 agonist 5.6, M1 antag -2.3 | M1 agonist conf inconclusive | M4 ag counter inactive
CCOC(=O)C1CCN(c2nc3ccccc3nc2C(C#N)C(=O)OC(C)COC)CC1 (stereo not drawn)	M1 agonist 6.2 (no result: Jurkat viability) | M1 agonist conf inconclusive | M4 ag counter inactive
CCOc1ccc2nc(NC3=NCN(CC4CCCO4)CN3)nc(C)c2c1 (stereo not drawn)	none
Cc1cccc(NC(=O)c2sc3nc(-c4ccccc4)cn3c2C)n1	M1 agonist 2.4 | M1 agonist conf inconclusive | M4 ag counter inactive
Cc1c(NC(=O)c2ccc(COc3ccc4ccccc4c3)o2)c(=O)n(-c2ccccc2)n1C	M1 agonist -2.8 | M1 agonist conf inactive | M4 ag counter inactive
CCC(=O)c1ccc(OCCSc2ncccn2)cc1	none (no result: S1P1 ag pot)
Cc1ccc(-c2nnc(N3CCN(C(=O)CN4C(=O)c5ccccc5C4=O)CC3)c3ccccc23)cc1	none
CCC(C)NC(=O)CS(=O)Cc1nc(-c2ccccc2C)oc1C (stereo not drawn)	none
COc1cccc(N(C(=O)Cn2nnc3ccccc32)C(C(=O)NCc2ccco2)c2cccnc2)c1 (stereo not drawn)	none
CCOc1ccccc1C(=O)NCC(=O)OCC(=O)N1C(C)CCCC1C (stereo not drawn)	M1 agonist -2.6 | M1 agonist conf inconclusive | M4 ag counter -84
CCN1CCN(C(=O)c2ccc(NS(=O)(=O)c3ccccc3)cc2)CC1	none (no result: Jurkat viability, S1P1 ag pot)
COc1ccc(CNC(=O)C(C#N)c2nc3ccccc3nc2N2CCCC2)cc1 (stereo not drawn)	M1 agonist 165, M1 antag -6.88 | M1 agonist conf 373 | M4 ag counter 562
CC1(C)CC(=O)C=C(Nc2ccccc2NC(=O)c2cnccn2)C1	M1 agonist 21, M1 antag -1.8 (no result: JNK3 blocker, S1P3 agonist, Jurkat viability, S1P1 ag pot) | M1 agonist conf inactive | M4 ag counter inactive
COc1ccccc1C(=O)NCCC(=O)N1CC(=O)Nc2ccccc21	none
Cc1c(NC(=O)CSc2nc3ccccc3n2C)c(=O)n(-c2ccccc2)n1C	none
CCN1CC=C2C(C#N)=C(N)C(C#N)(C#N)C(CCc3ccccc3)C2C1 (stereo not drawn)	M1 agonist 32, M1 antag -2.5 | M1 agonist conf 247 | M4 ag counter inconclusive
CC(C)CCn1c(SCC(=O)OCn2nnc3ccccc3c2=O)nc2ccccc2c1=O	M1 agonist 3.7 | M1 agonist conf inactive | M4 ag counter inactive
Cc1cccc(NC(=O)C2c3ccccc3C(=O)N3CCc4ccccc4C23)n1 (stereo not drawn)	none
CC(=O)Nc1ccc(S(=O)(=O)NCC2CCC(C(=O)N3CCCCCC3)CC2)cc1 (stereo not drawn)	none

Screening data (PubChem BioAssay)
